In ChEMBL document CHEMBL4152204, “Discovery of N-hydroxy-3-alkoxybenzamides as direct acid sphingomyelinase inhibitors using a ligand-based pharmacophore model” (Eur J Med Chem, 2018):
The source made the active and inactive calls. The calls are words filed in the database; no cut-off is given here.

What was measured:
[1] = target: T1, Sphingomyelin phosphodiesterase (Homo sapiens, UniProt P17405); assay: Inhibition of acid sphingomyelinase in human HuH7 cell lysate using NBD-sphingomyelin as substrate after 30 mins by TLC based fluorescence assay
T1 sequence (P17405 whole entry): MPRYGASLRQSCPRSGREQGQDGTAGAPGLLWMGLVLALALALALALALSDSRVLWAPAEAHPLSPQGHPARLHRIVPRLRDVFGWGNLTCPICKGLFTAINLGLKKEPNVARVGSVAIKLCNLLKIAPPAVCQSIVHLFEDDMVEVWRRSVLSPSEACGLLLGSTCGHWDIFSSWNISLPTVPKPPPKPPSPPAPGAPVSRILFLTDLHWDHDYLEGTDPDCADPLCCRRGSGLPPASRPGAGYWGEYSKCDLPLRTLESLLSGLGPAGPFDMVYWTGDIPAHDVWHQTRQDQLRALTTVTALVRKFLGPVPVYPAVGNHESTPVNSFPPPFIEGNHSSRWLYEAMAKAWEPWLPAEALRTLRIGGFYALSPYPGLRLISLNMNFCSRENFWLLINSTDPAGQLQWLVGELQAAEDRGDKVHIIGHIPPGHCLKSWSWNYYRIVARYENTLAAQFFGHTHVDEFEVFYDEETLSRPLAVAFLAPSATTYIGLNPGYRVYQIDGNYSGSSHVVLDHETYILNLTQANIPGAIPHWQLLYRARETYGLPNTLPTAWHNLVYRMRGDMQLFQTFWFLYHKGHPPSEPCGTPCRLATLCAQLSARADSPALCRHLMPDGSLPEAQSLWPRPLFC

[2] = target: T2, Sphingomyelin phosphodiesterase (Homo sapiens) (UniProt P17405); assay: Competitive inhibition of acid sphingomyelinase in human HuH7 cell lysate using varying levels of NBD-sphingomyelin as substrate at 0.5 to 5 uM after 30 mins by Lineweaver-Burk analysis; details: in the assay text read “after 10 mins” for “after 30 mins”
T2 sequence (whole entry): T1 sequence (P17405 whole entry)
In short: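 Kinetics using the lysate ASM protocol, NBD-SM at 1.35, 1.89, 2.70, 4.54 and 13.5 µM per inhibitor level (0.5, 1.0, 5 µM); reaction stopped after 10 min; NBD-ceramide quantified by HPLC against a standard curve; Lineweaver-Burk plots by linear regression; triplicate.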

[3] = target: T3, Sphingomyelin phosphodiesterase (Mus musculus) (UniProt Q04519); assay: Inhibition of acid sphingomyelinase in mouse NIH/3T3 cells assessed as decrease in ceramide levels after 20 hrs by LC-MS/MS analysis; type: cell-based
T3 sequence (whole entry): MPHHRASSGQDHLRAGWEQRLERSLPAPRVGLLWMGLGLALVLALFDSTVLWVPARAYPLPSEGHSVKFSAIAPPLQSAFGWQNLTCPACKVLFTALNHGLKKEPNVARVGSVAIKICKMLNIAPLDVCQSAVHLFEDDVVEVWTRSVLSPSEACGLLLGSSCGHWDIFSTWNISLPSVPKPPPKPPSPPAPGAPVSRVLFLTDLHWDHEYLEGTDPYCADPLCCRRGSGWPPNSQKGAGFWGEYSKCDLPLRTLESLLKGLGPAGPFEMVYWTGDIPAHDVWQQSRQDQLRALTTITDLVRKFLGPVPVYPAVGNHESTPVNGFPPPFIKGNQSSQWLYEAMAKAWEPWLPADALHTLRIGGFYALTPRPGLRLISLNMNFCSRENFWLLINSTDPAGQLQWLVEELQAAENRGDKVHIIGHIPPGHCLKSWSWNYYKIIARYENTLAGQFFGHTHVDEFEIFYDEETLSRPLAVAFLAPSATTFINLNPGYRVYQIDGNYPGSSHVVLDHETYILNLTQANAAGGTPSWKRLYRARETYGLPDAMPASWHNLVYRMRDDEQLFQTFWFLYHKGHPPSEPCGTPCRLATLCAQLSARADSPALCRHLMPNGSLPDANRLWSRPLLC
In short: (§1)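 NIH3T3 cells in DMEM with 10% FBS, 37 °C, 5% CO₂; at 90% confluence given fresh medium plus inhibitor (5, 10, 20 µM) for 20 h; total ceramides and sphingomyelin quantified by LC-MS-MS versus untreated control; mean ± SD of three independent experiments, Student's t-test.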

[4] = target: T3, Sphingomyelin phosphodiesterase (Mus musculus); assay: Inhibition of acid sphingomyelinase in mouse NIH/3T3 cells assessed as increase in […] level at 20 uM after 20 hrs by LC-MS/MS analysis relative to control; type: cell-based; set-up: scale not given: the % may be the effect or the level left; in short: as §1
NIH3T3 [5] = assay: Cytoprotective activity against UV-induced apoptosis in mouse NIH/3T3 cells assessed as early apoptotic cells at 10 uM preincubated for 20 hrs followed by UV irradiation for 5 mins and measured after 24 hrs by flow cytometric analysis (reference value: 79.5%); type: functional
NIH3T3 [6] = assay: Cytoprotective activity against UV-induced apoptosis in mouse NIH/3T3 cells assessed as late apoptotic cells at 10 uM preincubated for 20 hrs followed by UV irradiation for 5 mins and measured after 24 hrs by flow cytometric analysis (reference value: 6.4%); type: functional
NIH3T3 [7] = assay: Cytoprotective activity against UV-induced apoptosis in mouse NIH/3T3 cells assessed as early apoptotic cells at 20 uM preincubated for 20 hrs followed by UV irradiation for 5 mins and measured after 24 hrs by flow cytometric analysis (reference value: 79.5%); type: functional
NIH3T3 [8] = assay: Cytoprotective activity against UV-induced apoptosis in mouse NIH/3T3 cells assessed as necrotic cells at 20 uM preincubated for 20 hrs followed by UV irradiation for 5 mins and measured after 24 hrs by flow cytometric analysis (reference value: 1.5%); type: functional
NIH3T3 [9] = assay: Cytoprotective activity against UV-induced apoptosis in mouse NIH/3T3 cells assessed as viable cells at 40 uM preincubated for 20 hrs followed by UV irradiation for 5 mins and measured after 24 hrs by flow cytometric analysis (reference value: 12.6%); type: functional; details: NIH3T3, light or radiation study, read-out: Activity
NIH3T3 [10] = assay: Cytoprotective activity against UV-induced apoptosis in mouse NIH/3T3 cells assessed as early apoptotic cells at 40 uM preincubated for 20 hrs followed by UV irradiation for 5 mins and measured after 24 hrs by flow cytometric analysis (reference value: 79.5%); type: functional
NIH3T3 [11] = assay: Cytoprotective activity against UV-induced apoptosis in mouse NIH/3T3 cells assessed as late apoptotic cells at 40 uM preincubated for 20 hrs followed by UV irradiation for 5 mins and measured after 24 hrs by flow cytometric analysis (reference value: 6.4%); type: functional
NIH3T3 [12] = assay: Cytoprotective activity against UV-induced apoptosis in mouse NIH/3T3 cells assessed as viable cells at 60 uM preincubated for 20 hrs followed by UV irradiation for 5 mins and measured after 24 hrs by flow cytometric analysis (reference value: 12.6%); type: functional; details: NIH3T3, light or radiation study, read-out: Activity
NIH3T3 [13] = assay: Cytotoxicity against mouse NIH/3T3 cells after 24 hrs by MTT assay; type: cell-based; details: NIH3T3, 24 h
NIH3T3 [14] = assay: Inhibition of LPS-induced IL-6 production in mouse NIH/3T3 cells preincubated for 20 hrs followed by LPS-stimulation and measured after 6 hrs by ELISA; type: functional, cell-based
In short: (§2)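 NIH3T3 cells (DMEM, 10% FBS) seeded at 2*10⁵ per well overnight, inhibitor 20 h, then LPS to 50 ng/mL for a further 6 h; IL-6 or IL-8 measured by ELISA; compared with LPS-only and control groups.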

NIH3T3 [15] = assay: Inhibition of LPS-induced IL-8 production in mouse NIH/3T3 cells preincubated for 20 hrs followed by LPS-stimulation and measured after 6 hrs by ELISA; type: functional, cell-based; in short: as §2

`CCCCCCCCCCOc1cc(C(=O)NO)ccc1OC` was tested, and the IC50 [1] was 0.48 µM, the inhibition [2] was “Active” and the inhibition [3] was “Dose-dependent effect”. It also gave an Activity [4] of 37.5%, an Activity (NIH3T3 [5]) of 42.1% and an Activity (NIH3T3 [6]) of 11%. The Activity (NIH3T3 [7]) was 36.8%, the Activity (NIH3T3 [8]) was 0.2% and the viability at 40 µM (NIH3T3 [9]) was 50.9%. For the same compound, the Activity (NIH3T3 [10]) was 41.1%, the Activity (NIH3T3 [11]) was 7.9% and the viability at 60 µM (NIH3T3 [12]) was 36.2%. For the same compound, the IC50 (NIH3T3 [13]) was 51.4 µM, the inhibition (NIH3T3 [14]) was “Dose-dependent effect” and the inhibition (NIH3T3 [15]) was “Dose-dependent effect”.
